In ChEMBL document CHEMBL4371006, “Discovery of N-[4-(Quinolin-4-yloxy)phenyl]benzenesulfonamides as Novel AXL Kinase Inhibitors” (J Med Chem, 2018):
Activity calls are given as the source filed them. The rule behind the calls is not given here.

Columns and labels:
[1] = molecular target: T1, Tyrosine-protein kinase receptor UFO (Homo sapiens, UniProt P30530); assay: Inhibition of AXL (unknown origin) phosphorylation after 1 hr by ELISA
T1 sequence (P30530 whole entry): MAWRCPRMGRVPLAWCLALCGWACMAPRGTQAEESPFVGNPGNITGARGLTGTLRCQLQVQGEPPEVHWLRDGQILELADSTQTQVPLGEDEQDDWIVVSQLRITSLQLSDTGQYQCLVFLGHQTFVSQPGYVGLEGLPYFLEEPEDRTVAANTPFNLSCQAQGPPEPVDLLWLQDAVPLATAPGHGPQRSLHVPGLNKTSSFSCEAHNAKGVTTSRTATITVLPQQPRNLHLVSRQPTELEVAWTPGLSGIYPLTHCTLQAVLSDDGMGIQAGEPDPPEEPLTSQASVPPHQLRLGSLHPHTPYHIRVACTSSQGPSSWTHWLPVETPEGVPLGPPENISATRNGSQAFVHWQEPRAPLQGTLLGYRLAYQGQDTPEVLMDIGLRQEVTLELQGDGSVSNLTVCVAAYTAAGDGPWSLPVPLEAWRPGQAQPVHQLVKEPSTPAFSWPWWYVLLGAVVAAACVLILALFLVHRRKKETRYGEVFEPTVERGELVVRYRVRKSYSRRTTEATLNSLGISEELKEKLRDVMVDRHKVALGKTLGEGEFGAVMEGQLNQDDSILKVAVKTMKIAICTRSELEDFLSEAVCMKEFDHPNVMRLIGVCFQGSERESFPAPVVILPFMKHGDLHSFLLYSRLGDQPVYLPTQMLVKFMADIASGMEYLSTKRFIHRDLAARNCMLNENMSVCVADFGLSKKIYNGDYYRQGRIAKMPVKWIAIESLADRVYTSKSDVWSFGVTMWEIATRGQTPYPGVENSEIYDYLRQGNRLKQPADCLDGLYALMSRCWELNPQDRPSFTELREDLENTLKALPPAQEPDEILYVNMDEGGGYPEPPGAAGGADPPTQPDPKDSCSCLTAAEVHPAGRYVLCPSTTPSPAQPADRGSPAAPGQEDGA

[2] = molecular target: Tyrosine-protein kinase receptor UFO (Homo sapiens) (UniProt P30530); assay: Binding affinity to wild-type human partial length AXL (R497 to Y821 residues) expressed in bacterial expression system assessed as residual binding level at 5 umol/L by Kinomescan method
[3] = molecular target: Serine/threonine-protein kinase 10 (Homo sapiens, UniProt O94804); assay: Binding affinity to wild-type human partial length LOK (E16 to V314 residues) expressed in bacterial expression system assessed as residual binding level at 5 umol/L by Kinomescan method
[4] = molecular target: Protein-tyrosine kinase 6 (Homo sapiens) (UniProt Q13882); assay: Binding affinity to wild-type human partial length BRK (L166 to T451 residues) expressed in bacterial expression system assessed as residual binding level at 5 umol/L by Kinomescan method
[5] = molecular target: T2, Proto-oncogene tyrosine-protein kinase Src (Homo sapiens, UniProt P12931); assay: Binding affinity to wild-type human partial length SRC (L240 to L536 residues) expressed in bacterial expression system assessed as residual binding level at 5 umol/L by Kinomescan method
T2 sequence (P12931 2-536 limits assumed): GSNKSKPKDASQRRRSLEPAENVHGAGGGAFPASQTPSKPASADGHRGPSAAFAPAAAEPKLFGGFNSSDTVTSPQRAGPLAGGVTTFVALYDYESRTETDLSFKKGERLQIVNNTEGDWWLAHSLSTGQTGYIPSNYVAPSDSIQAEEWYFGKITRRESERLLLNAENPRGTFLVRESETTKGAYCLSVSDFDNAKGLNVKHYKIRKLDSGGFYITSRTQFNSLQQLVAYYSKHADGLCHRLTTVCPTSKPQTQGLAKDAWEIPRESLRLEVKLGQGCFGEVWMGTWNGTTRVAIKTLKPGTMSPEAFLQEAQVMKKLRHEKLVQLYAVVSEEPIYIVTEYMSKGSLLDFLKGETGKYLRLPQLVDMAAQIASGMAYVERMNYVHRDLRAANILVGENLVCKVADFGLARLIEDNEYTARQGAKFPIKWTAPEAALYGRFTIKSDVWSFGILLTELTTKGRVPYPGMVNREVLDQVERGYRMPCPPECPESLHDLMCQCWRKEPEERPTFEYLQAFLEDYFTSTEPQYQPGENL

[6] = molecular target: Tyrosine-protein kinase Blk (Homo sapiens) (UniProt P51451); assay: Binding affinity to wild-type human partial length BLK (G211 to L503 residues) expressed in bacterial expression system assessed as residual binding level at 5 umol/L by Kinomescan method
[7] = molecular target: Tyrosine-protein kinase Lck (Homo sapiens) (UniProt P06239); assay: Binding affinity to wild-type human partial length LCK (R207 to P509 residues) expressed in bacterial expression system assessed as residual binding level at 5 umol/L by Kinomescan method
[8] = molecular target: Receptor-interacting serine/threonine-protein kinase 2 (Homo sapiens, UniProt O43353); assay: Binding affinity to wild-type human partial length RIPK2 (M1 to K310 residues) expressed in bacterial expression system assessed as residual binding level at 5 umol/L by Kinomescan method
[9] = molecular target: Platelet-derived growth factor receptor alpha (Homo sapiens) (UniProt P16234); assay: Binding affinity to wild-type human partial length PDGFRA (V575 to D1002 residues) expressed in mammalian expression system assessed as residual binding level at 5 umol/L by Kinomescan method
[10] = molecular target: Platelet-derived growth factor receptor beta (Homo sapiens) (UniProt P09619); assay: Binding affinity to wild-type human partial length PDGFRB (V582 to Y1009 residues) expressed in bacterial expression system assessed as residual binding level at 5 umol/L by Kinomescan method
[11] = molecular target: Macrophage colony-stimulating factor 1 receptor (Homo sapiens) (UniProt P07333); assay: Binding affinity to wild-type human partial length CSF1R (I564 to S939 residues) expressed in bacterial expression system assessed as residual binding level at 5 umol/L by Kinomescan method
Chain of Macrophage colony-stimulating factor 1 receptor (Homo sapiens) (P07333 whole entry, the tested form may be a part): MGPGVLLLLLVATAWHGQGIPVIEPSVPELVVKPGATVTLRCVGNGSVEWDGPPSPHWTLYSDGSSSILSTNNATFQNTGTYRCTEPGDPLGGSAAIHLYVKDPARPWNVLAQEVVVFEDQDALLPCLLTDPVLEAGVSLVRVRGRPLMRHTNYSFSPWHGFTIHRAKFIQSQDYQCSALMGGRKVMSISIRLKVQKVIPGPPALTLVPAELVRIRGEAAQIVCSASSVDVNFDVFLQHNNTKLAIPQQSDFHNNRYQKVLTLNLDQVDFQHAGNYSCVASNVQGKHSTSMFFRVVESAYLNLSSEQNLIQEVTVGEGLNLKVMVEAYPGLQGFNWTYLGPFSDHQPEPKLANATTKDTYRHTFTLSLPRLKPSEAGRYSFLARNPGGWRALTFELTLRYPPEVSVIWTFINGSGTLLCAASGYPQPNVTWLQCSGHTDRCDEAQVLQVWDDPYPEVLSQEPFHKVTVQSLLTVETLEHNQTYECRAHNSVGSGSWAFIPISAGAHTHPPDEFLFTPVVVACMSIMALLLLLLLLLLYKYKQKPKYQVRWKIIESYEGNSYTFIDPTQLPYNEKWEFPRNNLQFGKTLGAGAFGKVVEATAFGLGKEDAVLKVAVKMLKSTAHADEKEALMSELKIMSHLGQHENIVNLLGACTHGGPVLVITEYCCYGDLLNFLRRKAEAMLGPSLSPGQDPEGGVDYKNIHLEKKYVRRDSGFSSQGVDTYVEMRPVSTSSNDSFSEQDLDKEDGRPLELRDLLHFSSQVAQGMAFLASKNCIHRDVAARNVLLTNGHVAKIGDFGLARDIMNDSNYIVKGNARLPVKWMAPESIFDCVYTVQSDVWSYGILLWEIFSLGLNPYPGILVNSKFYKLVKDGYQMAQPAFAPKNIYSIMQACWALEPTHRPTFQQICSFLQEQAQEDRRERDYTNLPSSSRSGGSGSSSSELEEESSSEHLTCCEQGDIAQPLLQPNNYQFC

[12] = molecular target: Epithelial discoidin domain-containing receptor 1 (Homo sapiens) (UniProt Q08345); assay: Binding affinity to wild-type human partial length DDR1 (R565 to V876 residues) expressed in bacterial expression system assessed as residual binding level at 5 umol/L by Kinomescan method
[13] = molecular target: T3, Epidermal growth factor receptor (Homo sapiens, UniProt P00533); assay: Binding affinity to wild-type human partial length EGFR (R669 to V1011 residues) expressed in bacterial expression system assessed as residual binding level at 5 umol/L by Kinomescan method
T3 sequence (P00533 whole entry, the tested form may be a part): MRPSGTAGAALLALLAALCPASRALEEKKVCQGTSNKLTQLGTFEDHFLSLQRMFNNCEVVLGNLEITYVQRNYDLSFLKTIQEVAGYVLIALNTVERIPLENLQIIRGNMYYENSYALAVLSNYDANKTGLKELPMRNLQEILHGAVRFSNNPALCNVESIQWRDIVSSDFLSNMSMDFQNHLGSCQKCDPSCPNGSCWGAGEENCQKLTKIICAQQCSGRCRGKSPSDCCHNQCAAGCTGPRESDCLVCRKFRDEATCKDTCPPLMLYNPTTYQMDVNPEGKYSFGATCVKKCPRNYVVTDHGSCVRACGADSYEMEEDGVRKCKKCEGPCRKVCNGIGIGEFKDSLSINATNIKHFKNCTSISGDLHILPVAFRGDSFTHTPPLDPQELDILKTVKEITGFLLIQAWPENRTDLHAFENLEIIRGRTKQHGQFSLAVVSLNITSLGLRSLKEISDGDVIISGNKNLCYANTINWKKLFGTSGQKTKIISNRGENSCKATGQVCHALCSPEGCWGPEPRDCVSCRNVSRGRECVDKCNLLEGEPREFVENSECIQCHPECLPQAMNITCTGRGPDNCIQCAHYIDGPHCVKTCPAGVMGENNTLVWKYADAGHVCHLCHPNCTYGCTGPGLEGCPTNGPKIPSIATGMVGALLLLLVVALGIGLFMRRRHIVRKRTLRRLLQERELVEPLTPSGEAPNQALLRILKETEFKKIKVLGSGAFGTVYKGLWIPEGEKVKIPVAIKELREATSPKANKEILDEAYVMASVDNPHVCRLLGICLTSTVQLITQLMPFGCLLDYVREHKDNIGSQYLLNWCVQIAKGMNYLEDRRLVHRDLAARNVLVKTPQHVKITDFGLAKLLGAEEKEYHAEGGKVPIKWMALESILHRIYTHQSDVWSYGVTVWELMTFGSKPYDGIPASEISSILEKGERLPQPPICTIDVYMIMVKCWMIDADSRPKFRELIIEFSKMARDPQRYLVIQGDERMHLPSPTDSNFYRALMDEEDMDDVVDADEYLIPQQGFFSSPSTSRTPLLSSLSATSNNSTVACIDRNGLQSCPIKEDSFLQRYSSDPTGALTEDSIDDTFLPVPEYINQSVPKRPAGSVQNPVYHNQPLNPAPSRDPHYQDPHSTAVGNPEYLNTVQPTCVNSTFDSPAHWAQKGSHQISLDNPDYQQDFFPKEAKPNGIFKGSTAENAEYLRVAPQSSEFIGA

[14] = molecular target: Tyrosine-protein kinase ABL1 (Homo sapiens) (UniProt P00519); assay: Binding affinity to wild-type human phosphorylated ABL1 (S229 to K512 residues) expressed in mammalian expression system assessed as residual binding level at 5 umol/L by Kinomescan method
[15] = molecular target: Mast/stem cell growth factor receptor Kit (Homo sapiens) (UniProt P10721); assay: Binding affinity to wild type human partial length c-KIT (I571 to D952 residues) expressed in bacterial expression system assessed as residual binding level at 5 umol/L by Kinomescan method
Chain of Mast/stem cell growth factor receptor Kit (Homo sapiens) (P10721 whole entry, the tested form may be a part): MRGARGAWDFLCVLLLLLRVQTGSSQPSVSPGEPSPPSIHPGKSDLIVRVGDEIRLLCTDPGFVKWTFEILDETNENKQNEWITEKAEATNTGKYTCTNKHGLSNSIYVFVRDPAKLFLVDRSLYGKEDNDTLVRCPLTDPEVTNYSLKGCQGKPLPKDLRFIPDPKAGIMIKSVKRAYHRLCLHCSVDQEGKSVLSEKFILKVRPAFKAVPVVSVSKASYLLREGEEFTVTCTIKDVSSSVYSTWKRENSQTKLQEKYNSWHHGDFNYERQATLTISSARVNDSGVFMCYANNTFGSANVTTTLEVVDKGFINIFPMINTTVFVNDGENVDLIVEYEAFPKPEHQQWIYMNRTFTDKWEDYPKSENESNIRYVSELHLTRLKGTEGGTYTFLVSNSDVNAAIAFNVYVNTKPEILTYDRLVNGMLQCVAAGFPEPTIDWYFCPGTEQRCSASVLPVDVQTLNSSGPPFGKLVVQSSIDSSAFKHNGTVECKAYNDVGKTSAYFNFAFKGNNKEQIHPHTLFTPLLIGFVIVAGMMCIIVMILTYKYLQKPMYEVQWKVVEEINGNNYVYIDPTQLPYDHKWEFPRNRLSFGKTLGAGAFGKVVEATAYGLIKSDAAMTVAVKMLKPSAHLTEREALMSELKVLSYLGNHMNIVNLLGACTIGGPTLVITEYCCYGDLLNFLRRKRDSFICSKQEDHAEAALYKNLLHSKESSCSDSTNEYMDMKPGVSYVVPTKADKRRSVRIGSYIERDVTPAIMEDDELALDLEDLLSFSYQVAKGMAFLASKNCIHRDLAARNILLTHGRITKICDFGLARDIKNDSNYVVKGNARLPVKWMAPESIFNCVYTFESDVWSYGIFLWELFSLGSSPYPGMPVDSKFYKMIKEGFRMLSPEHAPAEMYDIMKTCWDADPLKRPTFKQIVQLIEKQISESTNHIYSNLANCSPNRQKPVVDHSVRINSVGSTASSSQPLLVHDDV

[16] = molecular target: T4, Hepatocyte growth factor receptor (Homo sapiens, UniProt P08581); assay: Binding affinity to wild type human partial length c-MET (D1010 to S1367 residues) expressed in bacterial expression system assessed as residual binding level at 5 umol/L by Kinomescan method
T4 sequence (P08581 whole entry, the tested form may be a part): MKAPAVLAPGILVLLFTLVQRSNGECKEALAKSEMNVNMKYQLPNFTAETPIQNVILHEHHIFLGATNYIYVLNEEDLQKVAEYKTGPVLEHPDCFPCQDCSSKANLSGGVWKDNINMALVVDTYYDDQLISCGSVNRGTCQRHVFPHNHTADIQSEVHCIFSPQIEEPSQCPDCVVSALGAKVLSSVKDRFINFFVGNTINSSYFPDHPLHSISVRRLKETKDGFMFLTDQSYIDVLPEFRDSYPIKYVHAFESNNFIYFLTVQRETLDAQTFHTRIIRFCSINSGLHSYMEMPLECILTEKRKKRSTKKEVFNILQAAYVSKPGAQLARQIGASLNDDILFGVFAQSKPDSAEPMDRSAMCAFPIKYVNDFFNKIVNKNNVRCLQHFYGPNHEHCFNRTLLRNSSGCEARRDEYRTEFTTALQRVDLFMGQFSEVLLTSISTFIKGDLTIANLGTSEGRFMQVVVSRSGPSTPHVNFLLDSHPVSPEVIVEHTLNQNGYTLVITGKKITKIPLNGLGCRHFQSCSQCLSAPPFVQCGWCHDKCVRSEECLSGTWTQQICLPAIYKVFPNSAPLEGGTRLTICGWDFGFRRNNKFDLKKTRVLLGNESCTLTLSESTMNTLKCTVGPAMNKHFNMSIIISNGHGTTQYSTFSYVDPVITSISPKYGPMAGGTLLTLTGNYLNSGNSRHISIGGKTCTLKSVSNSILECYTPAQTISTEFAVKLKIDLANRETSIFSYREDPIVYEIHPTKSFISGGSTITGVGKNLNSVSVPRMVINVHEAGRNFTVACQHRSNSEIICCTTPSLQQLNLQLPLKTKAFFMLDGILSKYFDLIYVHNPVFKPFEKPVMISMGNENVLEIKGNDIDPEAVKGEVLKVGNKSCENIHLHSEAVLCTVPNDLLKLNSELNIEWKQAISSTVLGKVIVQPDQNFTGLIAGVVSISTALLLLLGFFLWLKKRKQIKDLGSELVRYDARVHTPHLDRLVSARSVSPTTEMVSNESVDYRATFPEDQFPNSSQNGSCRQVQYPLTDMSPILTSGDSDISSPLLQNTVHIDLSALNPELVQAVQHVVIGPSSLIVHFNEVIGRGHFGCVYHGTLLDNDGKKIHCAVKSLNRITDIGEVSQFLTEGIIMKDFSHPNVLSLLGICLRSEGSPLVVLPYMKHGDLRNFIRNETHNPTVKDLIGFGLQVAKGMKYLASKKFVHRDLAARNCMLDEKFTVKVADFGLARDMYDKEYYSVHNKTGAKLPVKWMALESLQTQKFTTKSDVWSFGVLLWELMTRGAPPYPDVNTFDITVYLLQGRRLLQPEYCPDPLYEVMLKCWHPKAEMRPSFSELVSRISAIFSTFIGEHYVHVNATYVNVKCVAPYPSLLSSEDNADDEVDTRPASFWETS

[17] = molecular target: T1, Tyrosine-protein kinase receptor UFO; assay: Inhibition of AXL (unknown origin)
[18] = molecular target: T2, Proto-oncogene tyrosine-protein kinase Src; assay: Inhibition of SRC (unknown origin)
[19] = molecular target: T4, Hepatocyte growth factor receptor; assay: Inhibition of c-MET (unknown origin)
[20] = molecular target: T3, Epidermal growth factor receptor; assay: Inhibition of wild type EGFR (unknown origin)
[21] = Ratio of IC50 for antimigratory activity against human MDA-MB-231 cells after 3.5 hrs by microscopy based Boyden chamber assay to IC50 for inhibition of AXL (unknown origin)
[22] = system: MDA-MB-231; assay: Antimigratory activity against human MDA-MB-231 cells after 3.5 hrs by microscopy based Boyden chamber assay; assay type: functional, cell-based; conditions: MDA-MB-231, 3.5 h
In short: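 Modified Boyden chamber: MDA-MB-231 cells plated in 0.1% FCS medium, migrating through 8 µm pore membrane toward 1% FCS chemoattractant for 3.5 h; transmigrated cells counted microscopically in at least 5 random fields per well.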

[23] = system: MDA-MB-231; assay: Anti-invasive activity against human MDA-MB-231 cells up to 3 uM after 5 hrs by matrigel assay; assay type: functional, cell-based
In short: (§1)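 MDA-MB-231 cells (7000/well) seeded on polymerized 3 mg/mL Matrigel (set ≥16 h at 37°C) in serum-free medium; inhibitor added at seeding, aggregates forming over 5 h.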

[24] = system: MDA-MB-231; assay: Antimigratory activity against human MDA-MB-231 cells assessed as inhibition of large cell aggregate formation after 5 hrs by matrigel assay; assay type: functional, cell-based; conditions: MDA-MB-231, 5 h; in short: as §1
[25] = Selectivity ratio of compound effect for anti-invasive activity against human MDA-MB-231 cells to IC50 for AXL (unknown origin) phosphorylation
[26] = Toxicity in SCID/beige mouse xenografted with human MDA-MB-231 cells assessed as body weight gain at 10 mg/kg, iv administered 3 times per week measured 3 times per week starting at day 12; assay type: organism-based; conditions: in vivo
[27] = system: MDA-MB-231; assay: Antitumor activity against human MDA-MB-231 cells xenografted in mouse assessed as tumor growth inhibition at 10 mg/kg, iv administered 3 times per week measured 3 times per week starting at day 12; assay type: functional, organism-based
In short: (§2)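 Female SCID/Beige mice inoculated with 2 x 10^6 MDA-MB-231 cells in HBSS:Matrigel (1:1) into third mammary fat pad under ketamine/xylazine. Test agent 30 mg/kg ip twice daily (12 h apart) in PEG400/H2O 70:30, or paclitaxel 10 mg/kg iv three times weekly; 10 mice/group. Tumors measured three times weekly from day 12; lungs and lymph nodes excised, formalin-fixed, nodes H&E-scored (mean ± SEM).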

[28] = system: MDA-MB-231; assay: Antimetastatic activity against human MDA-MB-231 cells xenografted in mouse assessed as reduction in lung metastasis at 10 mg/kg, iv administered 3 times per week measured 3 times per week starting at day 12 by hematoxylin and eosin staining based assay relative to control; assay type: functional; parameters: scale not given: the % may be the effect or the level left; in short: as §2
[29] = system: MDA-MB-231; assay: Antimetastatic activity against human MDA-MB-231 cells xenografted in mouse assessed as reduction in lymph node infiltrates at 10 mg/kg, iv administered 3 times per week measured 3 times per week starting at day 12 by hematoxylin and eosin staining based assay; assay type: functional, organism-based; in short: as §2

Compound: COc1cc2c(Oc3ccc(NS(=O)(=O)c4ccccc4C(F)(F)F)cc3F)ccnc2cc1OCCCN1CCOCC1
- IC50 [1]: 21 nM
- Activity [2]: Active
- Activity [3]: Active
- Activity [4]: Active
- Activity [5]: Active
- Activity [6]: Active
- Activity [7]: Active
- Activity [8]: Active
- Activity [9]: Active
- Activity [10]: Active
- Activity [11]: Active
- Activity [12]: Active
- Activity [13]: Active
- Activity [14]: Active
- Activity [15]: Active
- Activity [16]: Active
- IC50 [17]: 21 nM
- IC50 [18]: 995 nM
- IC50 [19]: 338 nM
- IC50 [20]: 650 nM
- Ratio IC50 [21]: >50

Compound: COc1cc2c(Oc3ccc(NS(=O)(=O)c4ccccc4C(F)(F)F)cc3F)ccnc2cc1OCCCN1CCC(C)CC1
- Activity [2]: Active
- Activity [3]: Active
- Activity [4]: Active
- Activity [5]: Active
- Activity [6]: Active
- Activity [7]: Active
- Activity [8]: Active
- Activity [9]: Active
- Activity [10]: Active
- Activity [11]: Active
- Activity [12]: Active
- Activity [13]: Active
- Activity [14]: Active
- Activity [15]: Active
- Activity [16]: Active
- IC50 [17]: 46 nM
- IC50 [18]: 1720 nM
- IC50 [19]: 609 nM
- IC50 [20]: 592 nM
- Ratio IC50 [21]: >50

Compound: COc1cc2c(Oc3ccc(NS(=O)(=O)c4cc(F)ccc4F)cc3F)ccnc2cc1OCC(=O)N(C)C
- IC50 [1]: > 1000 nM

Compound: COc1cc2c(Oc3ccc(NS(=O)(=O)c4ccccc4OC(F)(F)F)cc3F)ccnc2cc1OCCCN1CCN(C)CC1
- IC50 [1]: 51 nM
- IC50 [17]: 51 nM
- IC50 [18]: 1950 nM
- IC50 [19]: 1540 nM
- IC50 [20]: 3080 nM
- IC50 [22]: 4.3 µM
- inhibition [23]: Active
- IC50 [24]: 103 nM
- Ratio IC50 [21]: >50
- Selectivity ratio [25]: 2 - 6

Compound: COc1cc2nccc(Oc3ccc(NS(=O)(=O)c4ccc(F)c(Cl)c4)c(F)c3)c2cc1OC
- IC50 [1]: > 1000 nM

Compound: CC(=O)O[C@H]1C(=O)[C@@]2(C)[C@H]([C@H](OC(=O)c3ccccc3)[C@]3(O)C[C@H](OC(=O)[C@H](O)[C@@H](NC(=O)c4ccccc4)c4ccccc4)C(C)=C1C3(C)C)[C@]1(OC(C)=O)CO[C@@H]1C[C@@H]2O [PACLITAXEL]
- Activity [26]: Toxic
- TGI [27]: Active
- Activity [28]: 54.3%
- Activity [29]: inactive

Compound: COc1cc2nccc(Oc3ccc(NS(=O)(=O)c4c(F)cccc4F)c(F)c3)c2cc1OC
- IC50 [1]: > 1000 nM
